Consider three compounds from ChEMBL document CHEMBL3112522, “Bicyclic brominated furanones: a new class of quorum sensing modulators that inhibit bacterial biofilm formation” (Bioorg Med Chem, 2014).

Data set [1] deals with Escherichia coli. Description: Antibacterial activity against Escherichia coli RP437 expressing red fluorescence protein assessed as inhibition of biofilm formation measured as reduction in surface area at 200 uM after 24 hrs by confocal laser scanning microscopic analysis. In kind it is functional, organism-based. Summed up:
(§1)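 E. coli RP437 (pRSH103, red fluorescent; grown in LB with 10 µg/mL tetracycline) formed biofilms on 316 stainless-steel coupons with 200 µM compound or 0.4% DMSO control, static, 37 °C, 24 h. Coupons rinsed three times in 0.9% NaCl, then imaged by CLSM. COMSTAT gave biomass, mean thickness and surface area from z-stacks at four locations, normalized to the BF-free control. Four replicates.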

The subject of data set [2] is Escherichia coli. Description: Antibacterial activity against Escherichia coli RP437 expressing red fluorescence protein assessed as inhibition of biofilm formation measured as reduction in mean thickness of biofilm at 200 uM after 24 hrs by confocal laser scanning microscopic analysis. In kind it is functional, organism-based. The procedure, abridged: as §1
For data set [3], the system named is Escherichia coli. Description: Antibacterial activity against Escherichia coli RP437 expressing red fluorescence protein assessed as inhibition of biofilm formation measured as reduction in biomass at 200 uM after 24 hrs by confocal laser scanning microscopic analysis. In kind it is functional, organism-based. Summed up:
as §1

The test system of a further data set is SK-N-SH. The data set can be described thus: Cytotoxicity against human SK-N-SH cells assessed as cell survival at 100 uM incubated for 1 hr followed by compound washout measured up to 48 hrs by CCK-8 assay. In kind it is cell-based. The procedure, abridged:
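SK-N-SH cells seeded at 5×10^4 cells/mL (100 µL) in EMEM with 10% FBS and allowed to adhere 24 h. Exposed 1 h to 100 µM compound or DMSO control, washed twice, then allowed to recover 0, 24 or 48 h. Live cells measured by CCK-8 at A450. Survival = (sample − medium)/(control − medium) × 100.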

Data set [4] is described as follows: Cytotoxicity against human SK-N-SH cells assessed as cell survival at 400 uM incubated for 1 hr followed by compound washout measured after 48 hrs by CCK-8 assay relative to control. In kind it is cell-based. The following applies: read-out: Survival. Summed up: (§2)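 SK-N-SH cells were grown in EMEM with 10% FBS, penicillin/streptomycin and 2.0 mM L-glutamine at 37 °C, 5% CO2. Wells were seeded at 5×10^4 cells/mL and left 24 h to adhere. Cells were exposed for 1 h in fresh medium, with DMSO-matched controls, then washed twice. After 0, 24 or 48 h recovery, CCK-8 A450 was read. Survival = (sample−medium)/(control−medium)×100.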

Data set [5] in a line: Cytotoxicity against human SK-N-SH cells assessed as cell survival at 400 uM incubated for 1 hr followed by compound washout measured after 24 hrs by CCK-8 assay relative to control. In kind it is cell-based. The following applies: read-out: Survival. The procedure, abridged:
as §2

The nature of data set [6]: Cytotoxicity against human SK-N-SH cells assessed as cell survival at 400 uM incubated for 1 hr followed by compound washout measured immediately by CCK-8 assay relative to control. In kind it is cell-based. The following applies: read-out: Survival. The procedure, abridged: as §2
Data set [7] has as its system Pseudomonas aeruginosa. The data set can be described thus: Inhibition of quorum sensing system in Pseudomonas aeruginosa PAO-JP2 assessed as reduction of elastase B production at 300 uM after 24 hrs by congo-red staining-based assay relative to control. The procedure, abridged: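 PAO-JP2 grown in PTSB at 37 °C, subcultured at OD600 0.05 with 5 µM 3-oxo-C12-HSL and 10 µM C4-HSL ± compound, shaken at 250 rpm for 24 h. Filtered supernatant (100 µL) incubated with Elastin-Congo red (4.5 mg in 900 µL Tris-HCl pH 7.2, 1 mM CaCl2) for 24 h at 37 °C, stopped with EDTA. A490 read minus bacteria-free blank, normalized to control. Four replicates.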

For data set [8], the target named is T1, HTH-type quorum-sensing regulator RhlR (Pseudomonas aeruginosa (strain ATCC 15692 / PAO1 / 1C / PRS 101 / LMG12228)) (UniProt P54292).
T1 sequence (whole entry): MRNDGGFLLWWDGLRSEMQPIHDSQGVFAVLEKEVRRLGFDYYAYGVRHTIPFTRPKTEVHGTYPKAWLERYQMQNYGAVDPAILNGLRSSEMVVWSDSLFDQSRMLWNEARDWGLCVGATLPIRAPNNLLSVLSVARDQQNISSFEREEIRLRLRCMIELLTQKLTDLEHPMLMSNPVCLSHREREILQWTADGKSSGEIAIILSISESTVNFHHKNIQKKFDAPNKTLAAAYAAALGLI
Description: Agonist activity at RhlR in Pseudomonas aeruginosa PAO-JP2 expressing RhlI assessed as effect on GFP production at 50 to 300 uM after 24 hrs by fluorescence assay in presence of 3-oxo-C12-HSL and C4-HSL relative to control. The procedure, abridged:
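PAO-JP2 (prhlI-LVAgfp) grown in M9 with 300 µg/mL carbenicillin to OD600 0.1, dosed with 1 µM 3-oxo-C12-HSL and 10 µM C4-HSL ± compound, shaken at 250 rpm and 37 °C for 24 h. GFP read at ex 500/em 540 nm, M9 background subtracted, divided by OD600 and normalized to the BF-free control. Four replicates.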

For data set [9], the target named is T2, Transcriptional activator protein LasR (Pseudomonas aeruginosa (strain ATCC 15692 / PAO1 / 1C / PRS 101 / LMG12228)) (UniProt P25084).
T2 sequence (whole entry): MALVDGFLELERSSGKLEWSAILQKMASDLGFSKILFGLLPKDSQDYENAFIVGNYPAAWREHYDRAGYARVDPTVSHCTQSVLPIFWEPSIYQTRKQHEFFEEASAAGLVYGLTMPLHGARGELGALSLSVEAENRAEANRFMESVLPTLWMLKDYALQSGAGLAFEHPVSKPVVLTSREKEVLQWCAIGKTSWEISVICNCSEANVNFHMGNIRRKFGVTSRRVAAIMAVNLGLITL
The data set can be described thus: Antagonist activity at LasR in Pseudomonas aeruginosa PAO-JP2 expressing LasI assessed as inhibition of GFP production at 50 to 300 uM after 24 hrs by fluorescence assay in presence of 3-oxo-C12-HSL. Summed up:
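PAO-JP2 (plasI-LVAgfp) grown in M9 with 300 µg/mL carbenicillin to OD600 0.1, given 1 µM 3-oxo-C12-HSL ± compound at varied concentrations, incubated 24 h at 37 °C with shaking at 250 rpm. GFP read at ex 500/em 540 nm, M9 background subtracted, divided by OD600 and normalized to the BF-free control. Four replicates.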

Data set [10] concerns Escherichia coli. Description: Toxicity in Escherichia coli RP437 assessed as planktonic growth inhibition at 200 uM after 24 hrs. In kind it is organism-based. The note with it: in vivo. Summed up:
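E. coli RP437 in LB at 37 °C, started at OD600 0.05 in 96-well plates with 200 µM compound (DMSO stock), shaken at 250 rpm. OD600 read at 0, 2, 4, 6, 8, 10, 12 and 24 h, normalized to the BF-free control. Six replicates.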

Data set [11] has as its system Pseudomonas aeruginosa. The data set can be described thus: Toxicity in Pseudomonas aeruginosa PAO1 assessed as planktonic growth inhibition at 400 uM after 24 hrs. The note with it: in vivo. In kind it is organism-based.
The subject of data set [12] is Escherichia coli. Description: Antibacterial activity against Escherichia coli RP437 expressing red fluorescence protein assessed as inhibition of biofilm formation at 200 uM after 24 hrs by confocal laser scanning microscopic analysis. In kind it is functional, organism-based. Summed up:
as §1

Data set [13] deals with Pseudomonas aeruginosa. The data set can be described thus: Antibacterial activity against Pseudomonas aeruginosa PAO1 expressing green fluorescence protein assessed as inhibition of biofilm formation measured as reduction in surface area at 400 uM after 24 hrs by confocal laser scanning microscopic analysis relative to control. In kind it is functional, organism-based.

Active and inactive are the calls of the source. The rule behind the calls is not given here.

Take `O=C1C=C2CCC(Br)=C2O1`: the inhibition result (in the data set on Escherichia coli [1]; in the data set with Escherichia coli [2]; with Escherichia coli [3]; in data set [9]; in the data set with Escherichia coli [12]; in the data set with Pseudomonas aeruginosa [13]) was “Active” throughout. Further, the Activity entry with SK-N-SH, in the data set on Escherichia coli [10] and with Pseudomonas aeruginosa [11] was “Non-toxic” in each case. For the same compound, the viability at 1 h, 400 µM in data set [4] came to 6%; in data set [5], 21%; in data set [6] it was 76%. Moreover, the inhibition in the data set with Pseudomonas aeruginosa [7] stood at 80%. In addition, in [8], the result was Active.
Consider `O=C1C=C2CCCCC(Br)=C2O1`, for which the inhibition entry (in the data set with Escherichia coli [1]; with Escherichia coli [2]; with Escherichia coli [3]; in data set [9]; with Escherichia coli [12]; in the data set on Pseudomonas aeruginosa [13]) was “Active” throughout. Also, the Activity entry in the data set with SK-N-SH, in the data set with Escherichia coli [10] and in the data set on Pseudomonas aeruginosa [11] was “Non-toxic” throughout. The viability at 1 h, 400 µM in data set [4] was 13%; in data set [5], 7%; in [6] it was 44%. For the same compound, the inhibition in the data set on Pseudomonas aeruginosa [7] was determined as 80%. Also, the result in data set [8] was inactive.
Turning to `O=C1C=C2CCCC(Br)=C2O1`, the inhibition result (with Escherichia coli [1]; in the data set with Escherichia coli [2]; with Escherichia coli [3]; in data set [9]; with Escherichia coli [12]; in the data set on Pseudomonas aeruginosa [13]) was “Active” each time. The Activity result in the data set on SK-N-SH, in the data set with Escherichia coli [10] and in the data set on Pseudomonas aeruginosa [11] was “Non-toxic” each time. The results for the viability at 1 h, 400 µM in [4], in [5] and in [6] were 50%, 50% and 76%, respectively. Also, in the data set with Pseudomonas aeruginosa [7], the inhibition came to 80%. Further, in data set [8], the outcome was inactive.
